Experiments:
[1] = system: patients with type 2 diabetes inadequately controlled on metformin; assay: HbA1c, phase 2 trial LIBERATE 204; assay type: in vivo, human
How it was run: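 HbA1c was assessed at week 17, after 16 weeks of double-blind sc treatment on background metformin. Dosing was 4 mg weekly for 4 weeks, 8 mg on day 29, then the assigned dose every 28 days; placebo was matched. The proportion reaching HbA1c <53 mmol/mol (<7%) was compared with placebo by Fisher's exact test in the full analysis set.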

[2] = system: patients with type 2 diabetes inadequately controlled on metformin; assay: Body weight, LIBERATE 204; assay type: in vivo, human; conditions: mean (SD)
How it was run: (§1)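 Adults 18–<75 y with T2D on stable metformin (≥1500 mg/d or maximum tolerated dose) had HbA1c 53–86 mmol/mol and BMI <40. They received double-blind sc test compound or placebo (0.53 mL prefilled syringe): 4 mg weekly on days 1, 8, 15 and 22, 8 mg on day 29, then the assigned dose on days 57 and 85. Measured at baseline and week 17 in the full analysis set; change analysed by MMRM (LS means, 95.1% CIs).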

[3] = system: patients with type 2 diabetes inadequately controlled on metformin; assay: Seven-point glucose profile; assay type: in vivo, human; conditions: full analysis set n = 52, mean (SD)
How it was run: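 Patients self-measured glucose with a provided glucometer for a seven-point profile: 90 min pre- and postprandial readings plus bedtime, recorded in a diary. Mean daily glucose was derived from this profile. Dosing was double-blind sc, with metformin continued: 4 mg weekly ×4, 8 mg on day 29, then the assigned monthly dose on days 57 and 85. Full analysis set; change to week 17 analysed by MMRM with 95.1% CIs.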

[4] = system: patients with type 2 diabetes inadequately controlled on metformin; assay: Anti-efpeglenatide antibodies, enzyme-linked immunosorbent assay; assay type: in vivo, human; conditions: log 2-expressed titre of at least 2
How it was run: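 Anti-drug antibodies in patient blood samples were detected by ELISA with an absorbance plate read-out, validated at a central laboratory. Treatment-emergent antibodies were evaluated in the safety set of patients on double-blind sc dosing with background metformin.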

[5] = system: patients with type 2 diabetes inadequately controlled on metformin; assay: Neutralizing antibodies, cell-based cAMP-Glo assay; assay type: in vivo, human; conditions: any patient at any time
How it was run: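 Neutralizing activity of anti-drug antibodies in patient samples was tested in a cell-based assay. Antibody-mediated inhibition of intracellular cAMP was read by cAMP-Glo luminescence; the assay was validated at a central laboratory. Patients received double-blind sc test compound or placebo.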

[6] = system: patients with type 2 diabetes inadequately controlled on metformin; assay: Fasting plasma glucose; assay type: in vivo, human; conditions: mean (SD)
How it was run: as §1

[7] = system: patients with type 2 diabetes inadequately controlled on metformin; assay: Vital signs, LIBERATE 204; assay type: in vivo, human; conditions: any post-baseline time point from week 2 to week 17 or at follow-up (week 23)
[8] = system: patients with T2D who were drug-naïve or on metformin; conditions: 4 mg once weekly; 12 weeks; EXCEED; cited from earlier work
[9] = system: patients with type 2 diabetes inadequately controlled on metformin; assay: Treatment-emergent adverse events and hypoglycaemia, LIBERATE 204; assay type: in vivo, human
How it was run: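 Safety set comprised all patients receiving any study drug, grouped by treatment actually received; analysed descriptively. TEAEs were adverse events starting or worsening on or after the first dose. Hypoglycaemia AEs required confirmed blood glucose <3.9 mmol/L (<70 mg/dL), coded by MedDRA 16.1. Injection-site reactions and symptomatic hypoglycaemic episodes came from patient diaries. Dosing was double-blind sc on background metformin.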

[10] = 8 mg once monthly sc, full analysis set n = 52
[11] = 12 mg once monthly sc, full analysis set n = 52
[12] = 16 mg once monthly sc, full analysis set n = 52
[13] = overall (8, 12 and 16 mg once monthly sc), full analysis set n = 156
[14] = 8 mg once monthly sc, safety set n = 52
[15] = 12 mg once monthly sc, safety set n = 52
[16] = 16 mg once monthly sc, safety set n = 53
[17] = overall (8, 12 and 16 mg once monthly sc), safety set n = 157

## efpeglenatide
[1]; [10]
  Patients with HbA1c <53 mmol/mol (7%) at Week 17: 26 (50.0) n (%)
[1]; [11]
  Patients with HbA1c <53 mmol/mol (7%) at Week 17: 26 (50.0) n (%)
[1]; [12]
  Patients with HbA1c <53 mmol/mol (7%) at Week 17: 24 (46.2) n (%)
[1]; [13]
  Patients with HbA1c <53 mmol/mol (7%) at Week 17: 76 (48.7) n (%)
[2]; [10]
  Body weight at Week 17: 89.98 (18.12) kg
[2]; [11]
  Body weight at Week 17: 91.87 (15.31) kg
[2]; [12]
  Body weight at Week 17: 85.72 (15.58) kg
[2]; [13]
  Body weight at Week 17: 89.26 (16.49) kg
[3]; 8 mg once monthly sc
  Mean daily glucose at Week 17: 8.76 (2.13) mmol/L
[3]; 12 mg once monthly sc
  Mean daily glucose at Week 17: 8.89 (2.50) mmol/L
[3]; 16 mg once monthly sc
  Mean daily glucose at Week 17: 8.49 (1.43) mmol/L
[4]; [14]
  Antibody formation: Treatment-emergent (titre ≥2): 5 (9.6) n (%)
[4]; [15]
  Antibody formation: Treatment-emergent (titre ≥2): 6 (11.5) n (%)
[4]; [16]
  Antibody formation: Treatment-emergent (titre ≥2): 4 (7.5) n (%)
[5]
  Neutralizing antibodies: no neutralizing antibodies were detected
[6]; [10]
  FPG at Week 17: 7.86 (2.28) mmol/L
[6]; [11]
  FPG at Week 17: 8.09 (2.28) mmol/L
[6]; [12]
  FPG at Week 17: 7.76 (1.93) mmol/L
[6]; [13]
  FPG at Week 17: 7.90 (2.16) mmol/L
[7]
  Mean changes from baseline in heart rate, temperature, systolic blood pressure or diastolic blood pressure: no meaningful mean changes
[8]
  HbA1c reduction from baseline compared with once-daily liraglutide: non‐inferior
[9]; [14]
  Any TEAE: 43 (82.7) n (%)
  Any TEAE leading to discontinuation: 6 (11.5) n (%)
  Injection-site reaction: 4 (7.7) n (%)
  SAEs: Any: 0 (0.0) n (%)
  SAEs: GI disorders: 0 (0.0) n (%)
  SAEs: Injury, poisoning and procedural complications: 0 (0.0) n (%)
  SAEs: Neoplasms: benign, malignant and unspecified: 0 (0.0) n (%)
  SAEs: Nervous system disorders: 0 (0.0) n (%)
  SAEs: Psychiatric disorders: 0 (0.0) n (%)
  TEAE: Diarrhoea: 9 (17.3) n (%)
  TEAE: GI disorders: 26 (50.0) n (%)
  TEAE: Nausea: 14 (26.9) n (%)
  TEAE: Vomiting: 8 (15.4) n (%)
[9]; [15]
  Any TEAE: 43 (82.7) n (%)
  Any TEAE leading to discontinuation: 7 (13.5) n (%)
  Injection-site reaction: 4 (7.7) n (%)
  SAEs: Any: 5 (9.6) n (%)
  SAEs: GI disorders: 1 (1.9) n (%)
  SAEs: Injury, poisoning and procedural complications: 1 (1.9) n (%)
  SAEs: Neoplasms: benign, malignant and unspecified: 1 (1.9) n (%)
  SAEs: Nervous system disorders: 1 (1.9) n (%)
  SAEs: Psychiatric disorders: 1 (1.9) n (%)
  TEAE: Diarrhoea: 8 (15.4) n (%)
  TEAE: GI disorders: 29 (55.8) n (%)
  TEAE: Nausea: 24 (46.2) n (%)
  TEAE: Vomiting: 13 (25.0) n (%)
[9]; [16]
  Any TEAE: 43 (81.1) n (%)
  Any TEAE leading to discontinuation: 8 (15.1) n (%)
  Injection-site reaction: 2 (3.8) n (%)
  SAEs: Any: 3 (5.7) n (%)
  SAEs: GI disorders: 0 (0.0) n (%)
  SAEs: Injury, poisoning and procedural complications: 1 (1.9) n (%)
  SAEs: Neoplasms: benign, malignant and unspecified: 1 (1.9) n (%)
  SAEs: Nervous system disorders: 1 (1.9) n (%)
  SAEs: Psychiatric disorders: 0 (0.0) n (%)
  TEAE: Diarrhoea: 11 (20.8) n (%)
  TEAE: GI disorders: 31 (58.5) n (%)
  TEAE: Nausea: 23 (43.4) n (%)
  TEAE: Vomiting: 17 (32.1) n (%)
[9]; any group
  Hypoglycaemia TEAEs (blood glucose ≤3.9 mmol/L [≤70 mg/dL]): No hypoglycaemia TEAEs
[9]; during the study
  AEs of acute or chronic pancreatitis: No AEs of acute or chronic pancreatitis were reported
  Deaths: No deaths
[9]; [17]
  Any TEAE: 129 (82.2) n (%)
  Any TEAE leading to discontinuation: 21 (13.4) n (%)
  Injection-site reaction: 10 (6.4) n (%)
  SAEs: Any: 8 (5.1) n (%)
  SAEs: GI disorders: 1 (0.6) n (%)
  SAEs: Injury, poisoning and procedural complications: 2 (1.3) n (%)
  SAEs: Neoplasms: benign, malignant and unspecified: 2 (1.3) n (%)
  SAEs: Nervous system disorders: 2 (1.3) n (%)
  SAEs: Psychiatric disorders: 1 (0.6) n (%)
  TEAE: Diarrhoea: 28 (17.8) n (%)
  TEAE: GI disorders: 86 (54.8) n (%)
  TEAE: Nausea: 61 (38.9) n (%)
  TEAE: Vomiting: 38 (24.2) n (%)

Source: paper PMC7383886 (Diabetes, Obesity & Metabolism, 2020)
